Laboratory results as given in ChEMBL document CHEMBL3351225, “Design, synthesis, and structure-activity and structure-pharmacokinetic relationship studies of novel [6,6,5] tricyclic fused oxazolidinones leading to the discovery of a potent, selective, and orally bioavailable FXa inhibitor” (J Med Chem, 2014).

What was measured:
[1] = tested on: Rattus norvegicus; assay: Induction of tail bleeding in rat assessed as prolongation of bleeding time dosed orally 60 mins before surgery; format: organism-based; conditions: in vivo, po, 1 h
Procedure, shortened: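 Anesthetized rats were dosed orally with compound suspended in 0.5% CMC-Na, or vehicle, 60 min before the tail was transected 4 mm from the tip. The tail was immersed vertically in saline at 37 °C. Bleeding time was taken as the point when flow ceased for >30 s, with a 30 min maximum.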

[2] = Cmax in Beagle dog at 1 mg/kg, po; format: ADME, organism-based, Canis lupus familiaris; parameters: dose 1 mg/kg, route oral; conditions: in vivo
Procedure, shortened: (§1)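 Male dogs, three per group. Dosed orally at 1 mg/kg or by intravenous infusion at 0.5 mg/kg. Vehicle was 5% DMSO + 5% Tween-80 in 90% saline, or 10% DMSO + 10% Tween-80 + 80% PEG400 for the reference drug. Foreleg blood samples were quantified by LC-MS. Parameters came from noncompartmental analysis of mean plasma concentrations.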

[3] = tested on: Rattus norvegicus; assay: Toxicity in rat assessed as induction of behavioral changes at 100 mg/kg, po dosed once daily for 2 weeks; format: organism-based; parameters: dose 100 mg/kg, route oral; conditions: in vivo, 336 h
Procedure, shortened: (§2)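 Subacute toxicity in rats: oral dosing once daily for 2 weeks at 50 mg/kg (medium) or 100 mg/kg (high). Behavior, body weight, food intake, organ coefficients and survival rate were monitored.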

[4] = tested on: Rattus norvegicus; assay: Toxicity in rat assessed as induction of food intake changes at 50 mg/kg, po dosed once daily for 2 weeks; format: organism-based; parameters: dose 50 mg/kg, route oral; conditions: in vivo, 336 h; procedure, shortened: as §2
[5] = molecular target: Coagulation factor IX (Homo sapiens, UniProt P00740); assay: Inhibition of human factor 9a using CH3SO2-(D)CHG Gly-Arg-pNA, Biophen-CS51 chromogenic substrate
Chain of Coagulation factor IX (P00740 47-191 limits assumed): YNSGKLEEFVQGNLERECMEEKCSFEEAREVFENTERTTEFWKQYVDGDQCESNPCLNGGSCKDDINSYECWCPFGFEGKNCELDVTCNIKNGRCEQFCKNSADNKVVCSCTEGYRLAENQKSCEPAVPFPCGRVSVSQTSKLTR
Chain of Coagulation factor IX (P00740 227-461 limits assumed): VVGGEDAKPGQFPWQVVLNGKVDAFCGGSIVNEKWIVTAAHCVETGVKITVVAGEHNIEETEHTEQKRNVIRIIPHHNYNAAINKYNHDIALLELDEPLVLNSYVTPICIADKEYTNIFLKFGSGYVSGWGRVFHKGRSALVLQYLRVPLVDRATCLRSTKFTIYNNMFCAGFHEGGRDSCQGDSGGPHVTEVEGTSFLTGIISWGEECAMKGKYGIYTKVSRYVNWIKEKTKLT

[6] = molecular target: Cytochrome P450 2C9 (Homo sapiens, UniProt P11712); assay: Inhibition of CYP2C9 (unknown origin); format: ADME
Chain of Cytochrome P450 2C9 (P11712 whole entry): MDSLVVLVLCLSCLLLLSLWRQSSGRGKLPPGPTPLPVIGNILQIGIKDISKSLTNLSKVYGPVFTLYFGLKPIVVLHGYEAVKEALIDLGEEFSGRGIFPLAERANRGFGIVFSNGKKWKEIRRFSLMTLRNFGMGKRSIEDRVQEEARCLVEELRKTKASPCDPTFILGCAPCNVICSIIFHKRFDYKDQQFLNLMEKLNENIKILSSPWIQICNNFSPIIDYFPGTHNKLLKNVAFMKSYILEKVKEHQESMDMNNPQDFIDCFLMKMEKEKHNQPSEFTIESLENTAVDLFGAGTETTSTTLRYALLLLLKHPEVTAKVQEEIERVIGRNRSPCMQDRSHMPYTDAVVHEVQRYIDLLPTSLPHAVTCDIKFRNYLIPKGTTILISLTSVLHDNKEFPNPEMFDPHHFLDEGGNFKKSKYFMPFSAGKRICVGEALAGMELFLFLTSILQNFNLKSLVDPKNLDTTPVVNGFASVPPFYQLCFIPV

[7] = molecular target: Prothrombin (Homo sapiens, UniProt P00734); assay: Inhibition of human factor 2a using L-pyro-Glu-Pro-ArgpNA, S-2366 chromogenic substrate
Procedure, shortened: (§3)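 Human enzyme and inhibitor were premixed and preincubated, then the chromogenic substrate was added. Substrate levels: 300 μM S-2765 (FXa, trypsin); 200 μM S-2366 (FIIa); 2 mM S-2366 (FVIIa, FXIa). pNA release was monitored continuously at 405 nm for 20 min at 37 °C. IC50 was obtained by nonlinear regression.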

[8] = Elimination half life in Beagle dog at 1 mg/kg, po; format: ADME, organism-based, Canis lupus familiaris; parameters: dose 1 mg/kg, route oral; conditions: in vivo; procedure, shortened: as §1
[9] = tested on: Rattus norvegicus; assay: Toxicity in rat assessed as survival rate changes at 50 mg/kg, po dosed once daily for 2 weeks; format: organism-based; parameters: dose 50 mg/kg, route oral; conditions: in vivo, 336 h; procedure, shortened: as §2
[10] = molecular target: Cytochrome P450 2D6 (Homo sapiens, UniProt P10635); assay: Inhibition of CYP2D6 (unknown origin); format: ADME
Chain of Cytochrome P450 2D6 (P10635 whole entry): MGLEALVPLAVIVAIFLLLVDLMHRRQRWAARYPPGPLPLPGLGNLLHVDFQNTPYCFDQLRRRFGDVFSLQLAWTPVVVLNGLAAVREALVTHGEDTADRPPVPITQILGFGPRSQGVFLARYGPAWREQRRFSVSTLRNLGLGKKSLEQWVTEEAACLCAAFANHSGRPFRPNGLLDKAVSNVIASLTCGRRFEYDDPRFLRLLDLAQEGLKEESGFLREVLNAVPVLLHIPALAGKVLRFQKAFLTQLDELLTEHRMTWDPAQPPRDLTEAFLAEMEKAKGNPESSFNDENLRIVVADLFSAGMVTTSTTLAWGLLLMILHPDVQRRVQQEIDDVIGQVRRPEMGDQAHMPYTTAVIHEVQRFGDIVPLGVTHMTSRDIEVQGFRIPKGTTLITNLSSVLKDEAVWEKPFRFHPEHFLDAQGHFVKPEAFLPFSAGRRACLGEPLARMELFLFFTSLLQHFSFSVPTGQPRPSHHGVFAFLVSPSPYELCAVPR

[11] = tested on: Rattus norvegicus; assay: Toxicity in rat assessed as induction of food intake changes at 100 mg/kg, po dosed once daily for 2 weeks; format: organism-based; parameters: dose 100 mg/kg, route oral; conditions: in vivo, 336 h; procedure, shortened: as §2
[12] = tested on: Salmonella typhimurium; assay: Genotoxicity in Salmonella typhimurium by Ames test; format: toxicity, organism-based; conditions: salmonella enterica subsp. enterica serovar typhimurium
[13] = Oral bioavailability in Sprague-Dawley rat at 10 mg/kg; format: ADME, organism-based; conditions: in vivo
Procedure, shortened: (§4)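 Male Sprague-Dawley rats, 200−220 g, four per group. Vehicle was 5% DMSO + 5% Tween-80 in 90% saline. The reference drug was given in 10% DMSO + 10% Tween-80 + 80% PEG400 (40% solution in saline). Serial retrobulbar vein samples were quantified by LC-MS. Parameters came from noncompartmental analysis of mean plasma concentrations.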

[14] = Plasma clearance in Beagle dog at 0.5 mg/kg, iv; format: ADME, organism-based, Canis lupus familiaris; parameters: dose 0.5 mg/kg, route intravenous; procedure, shortened: as §1
[15] = Plasma clearance in Sprague-Dawley rat at 3 mg/kg, iv; format: ADME, organism-based; parameters: dose 3 mg/kg, route intravenous; procedure, shortened: as §4
[16] = tested on: Rattus norvegicus; assay: Toxicity in rat assessed as induction of body weight changes at 100 mg/kg, po dosed once daily for 2 weeks; format: organism-based; parameters: dose 100 mg/kg, route oral; conditions: in vivo, 336 h; procedure, shortened: as §2
[17] = AUC (0 to infinity) in Beagle dog at 0.5 mg/kg, iv; format: ADME, organism-based, Canis lupus familiaris; parameters: time infinity, dose 0.5 mg/kg, route intravenous; conditions: plasma; procedure, shortened: as §1
[18] = Tmax in Beagle dog at 1 mg/kg, po; format: ADME, organism-based, Canis lupus familiaris; parameters: dose 1 mg/kg, route oral; conditions: in vivo; procedure, shortened: as §1
[19] = Oral bioavailability in Beagle dog at 1 mg/kg; format: ADME, organism-based, Canis lupus familiaris; conditions: in vivo; procedure, shortened: as §1
[20] = molecular target: Cytochrome P450 3A4 (Homo sapiens, UniProt P08684); assay: Inhibition of CYP3A4 (unknown origin); format: ADME
Chain of Cytochrome P450 3A4 (P08684 whole entry): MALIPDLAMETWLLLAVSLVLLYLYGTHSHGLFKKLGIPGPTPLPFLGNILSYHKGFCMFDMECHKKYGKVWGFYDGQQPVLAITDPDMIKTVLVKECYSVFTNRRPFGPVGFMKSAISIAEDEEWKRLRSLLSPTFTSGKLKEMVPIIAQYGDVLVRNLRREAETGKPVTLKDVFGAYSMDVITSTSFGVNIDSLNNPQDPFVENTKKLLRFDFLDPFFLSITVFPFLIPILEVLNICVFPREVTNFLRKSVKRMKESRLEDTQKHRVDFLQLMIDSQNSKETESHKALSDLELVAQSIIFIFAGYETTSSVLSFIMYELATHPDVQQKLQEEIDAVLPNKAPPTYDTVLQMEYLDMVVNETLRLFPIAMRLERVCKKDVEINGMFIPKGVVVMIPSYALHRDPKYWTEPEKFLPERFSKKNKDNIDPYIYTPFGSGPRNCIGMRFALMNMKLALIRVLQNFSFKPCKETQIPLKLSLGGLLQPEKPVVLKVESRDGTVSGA

[21] = molecular target: Coagulation factor XI (Homo sapiens, UniProt P03951); assay: Inhibition of human factor 11a using S-2366 chromogenic substrate; procedure, shortened: as §3
Chain of Coagulation factor XI (P03951 19-387 limits assumed): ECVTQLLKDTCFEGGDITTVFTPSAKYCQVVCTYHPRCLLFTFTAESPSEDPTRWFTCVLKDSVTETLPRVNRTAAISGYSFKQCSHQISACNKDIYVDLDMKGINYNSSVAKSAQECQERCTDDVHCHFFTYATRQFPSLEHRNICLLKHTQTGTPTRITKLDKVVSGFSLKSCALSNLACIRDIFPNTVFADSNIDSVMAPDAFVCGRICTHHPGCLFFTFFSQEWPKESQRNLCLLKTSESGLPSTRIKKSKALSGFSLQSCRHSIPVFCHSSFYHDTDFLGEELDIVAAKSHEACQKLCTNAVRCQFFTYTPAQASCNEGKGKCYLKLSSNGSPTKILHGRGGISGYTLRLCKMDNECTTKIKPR
Chain of Coagulation factor XI (P03951 388-625 limits assumed): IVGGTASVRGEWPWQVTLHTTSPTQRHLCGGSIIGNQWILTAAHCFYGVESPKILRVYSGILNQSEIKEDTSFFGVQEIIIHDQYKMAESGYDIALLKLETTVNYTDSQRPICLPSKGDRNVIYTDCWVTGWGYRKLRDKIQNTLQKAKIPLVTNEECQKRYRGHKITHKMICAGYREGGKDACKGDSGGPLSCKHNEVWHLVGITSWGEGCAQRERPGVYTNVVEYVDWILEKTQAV

[22] = tested on: Rattus norvegicus; assay: Toxicity in rat assessed as survival rate changes at 100 mg/kg, po dosed once daily for 2 weeks; format: organism-based; parameters: dose 100 mg/kg, route oral; conditions: in vivo, 336 h; procedure, shortened: as §2
[23] = molecular target: T1, Coagulation factor VII (Homo sapiens, UniProt P08709); assay: Inhibition of human factor 7a using S-2366 chromogenic substrate; procedure, shortened: as §3
T1 sequence (P08709 whole entry): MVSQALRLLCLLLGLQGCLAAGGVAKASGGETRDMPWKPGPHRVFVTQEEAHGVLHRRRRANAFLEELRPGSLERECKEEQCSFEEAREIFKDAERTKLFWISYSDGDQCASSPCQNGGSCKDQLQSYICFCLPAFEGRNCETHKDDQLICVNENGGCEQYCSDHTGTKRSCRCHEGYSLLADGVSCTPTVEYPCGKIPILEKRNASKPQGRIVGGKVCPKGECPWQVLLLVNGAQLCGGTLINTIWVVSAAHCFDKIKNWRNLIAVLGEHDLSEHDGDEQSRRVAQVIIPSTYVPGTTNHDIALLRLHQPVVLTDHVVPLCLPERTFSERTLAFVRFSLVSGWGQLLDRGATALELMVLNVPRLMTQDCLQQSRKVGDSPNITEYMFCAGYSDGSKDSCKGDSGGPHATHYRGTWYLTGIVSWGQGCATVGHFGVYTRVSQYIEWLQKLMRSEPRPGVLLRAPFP

[24] = AUC (0 to infinity) in Beagle dog at 1 mg/kg, po; format: ADME, organism-based, Canis lupus familiaris; parameters: time infinity, dose 1 mg/kg, route oral; conditions: plasma; procedure, shortened: as §1
[25] = tested on: Rattus norvegicus; assay: Antithrombotic activity in rat model of FeCl3-induced venous thrombosis assessed as reduction in thrombus formation dosed orally 60 mins before thrombus formation; conditions: po
[26] = tested on: Plasma; assay: Anticoagulant activity in citrated rabbit plasma assessed as activated partial thromboplastin time preincubated for 10 mins at 37 degC by coagulometry; format: functional, Oryctolagus cuniculus
Procedure, shortened: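 Test compound or DMSO added to citrated rabbit plasma (3.8% sodium citrate, 10:90 v/v) and preincubated 10 min at 37 °C. PT and aPTT clotting times measured on a coagulometer with commercial kits. Activity expressed as the concentration needed to double plasma clotting time (CT2, μM).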

[27] = AUC (0 to infinity) in Sprague-Dawley rat at 10 mg/kg, po; format: ADME, organism-based; parameters: time infinity, dose 10 mg/kg, route oral; conditions: plasma; procedure, shortened: as §4

Question: Which Activity [1] does the source give for `O=C(NC[C@@H]1OC(=O)N2c3ccc(N4CCOCC4=O)cc3OC[C@@H]12)c1ccc(Cl)s1` here?
Answer: Its Activity is “Dose-dependent effect”.

Question: And the Cmax [2]?
Answer: The Cmax was 530 ng/mL.

Question: And the Activity [3]?
Answer: Its Activity is “Non-toxic”.

Question: What about the Activity [4] of the same molecule?
Answer: Its Activity is “Non-toxic”.

Question: And the IC50 [5]?
Answer: Its IC50 is > 100 µM.

Question: What about the IC50 [6] of the same molecule?
Answer: The IC50 was 43.2 µM.

Question: And the IC50 [7]?
Answer: The IC50 was > 100 µM.

Question: And the half-life [8]?
Answer: Its half-life is 2 h.

Question: What about the Activity [9] of the same molecule?
Answer: The Activity was “Non-toxic”.

Question: What about the IC50 [10] of the same molecule?
Answer: The IC50 was > 200 µM.

Question: And the Activity [11]?
Answer: Its Activity is “Non-toxic”.

Question: And the Activity [12]?
Answer: Its Activity is “Non-toxic”.

Question: What about the bioavailability [13] of the same molecule?
Answer: Its bioavailability is 63.7%.

Question: What about the clearance [14] of the same molecule?
Answer: Its clearance is 6.67 mL/min/kg.

Question: What about the clearance [15] of the same molecule?
Answer: Its clearance is 3.35 mL/min/kg.

Question: And the Activity [16]?
Answer: Its Activity is “Non-toxic”.

Question: And the AUC(0-inf) [17]?
Answer: Its AUC(0-inf) is 1320 ng·h/mL.

Question: What about the Tmax [18] of the same molecule?
Answer: Its Tmax is 0.5 h.

Question: And the bioavailability [19]?
Answer: The bioavailability was 92%.

Question: What about the IC50 [20] of the same molecule?
Answer: The IC50 was 85.1 µM.

Question: And the IC50 [21]?
Answer: Its IC50 is > 100 µM.

Question: What about the Activity [22] of the same molecule?
Answer: Its Activity is “Non-toxic”.

Question: And the IC50 [23]?
Answer: Its IC50 is > 100 µM.

Question: And the AUC(0-inf) [24]?
Answer: Its AUC(0-inf) is 1530 ng·h/mL.

Question: What about the ED50 [25] of the same molecule?
Answer: Its ED50 is 5.63 mg/kg.

Question: What about the 2aPTT [26] of the same molecule?
Answer: Its 2aPTT is 0.14 µM.

Question: And the AUC(0-inf) [27]?
Answer: The AUC(0-inf) was 33000 ng·h/mL.
